Results from PMC2810401 (Biochemistry, 2010).
Values after ≈ are worked out from the molar mass of the structure shown. Values joined by “and” are separate entries in the source; they are usually repeats but may differ in a detail not shown here. Equal entries are not always repeated. Where two headings read alike, the source gives them in different places.

What was measured:
[1] = biological target: T1, ADC β-lactamase (Acinetobacter baumannii, UniProt Q6DRA1); settings: obtained previously by same methodology; cited from earlier work
[2] = biological target: T1, ADC β-lactamase; experiment: Ki in direct competition assays with ADC; assay type: biochemical
[3] = biological target: T1, ADC β-lactamase; experiment: ESI-MS of intact ADC incubated with inhibitors; settings: 14 μM ADC, 15 min, inhibitor: enzyme 20:1; error ± 3 amu
Method in brief: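 ADC-7 was expressed in E. coli BL21(DE3) from pET24a(+) with 0.2 mM IPTG at 37 °C for 4 hr. It was purified by preparative isoelectric focusing and gel-filtration FPLC. Incubations were run with and without test compound, then quenched with 0.1% TFA, desalted on C18 and kept on ice. Samples were diluted to 10 μM in 50% acetonitrile/0.1% TFA, nanospray-infused at 0.5 μl/min for 2 min on a Q-TOF, and spectra were deconvoluted.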

[4] = test system: E. coli DH10B blaADC; settings: E. coli DH10B harboring blaADC; previous data; cited from earlier work

Row | Structure (SMILES) | Ki [1] | Ki [2] | Species observed in deconvoluted spectra [3] | Δ difference from β-lactamase molecular weight [3] | MIC [4]
1 | O=C(O)[C@H]1/C(=C/CO)O[C@@H]2CC(=O)N21 [Clavulanate] | 4280 µM |  |  |  | 
2 | C[C@@H](O)[C@H]1C(=O)N2C(C(=O)O)=C(S[C@@H]3CN[C@H](CNS(N)(=O)=O)C3)[C@H](C)[C@H]12 [Doripenem] |  | 12.2 ± 0.4 µM | 41,058 amu and 41,015 amu | 420 amu and 377 amu | 
3 | C[C@@H](O)[C@H]1C(=O)N2C(C(=O)O)=C(S[C@@H]3CN[C@H](C(=O)Nc4cccc(C(=O)O)c4)C3)[C@H](C)[C@H]12 [Ertapenem] |  | 5.8 ± 0.2 µM | 41,069 amu and 41,112 amu | 431 amu and 474 amu | 0.06 µg/mL (≈ 0.126 µM)
4 | C[C@@H](O)[C@H]1C(=O)N2C(C(=O)O)=C(SCCN=CN)C[C@H]12 [Imipenem] |  | 1.3 ± 0.1 µM | 40,936 amu and 40,893 amu | 298 amu and 255 amu | 
5 | C[C@@H](O)[C@H]1C(=O)N2C(C(=O)O)=C(S[C@@H]3CN[C@H](C(=O)N(C)C)C3)[C@H](C)[C@H]12 [Meropenem] |  | 19 ± 2 µM | 41,021 amu and 40,979 amu | 383 amu and 341 amu | 0.06 µg/mL (≈ 0.156 µM)
6 | CC1(C)[C@H](C(=O)O)N2C(=O)C[C@H]2S1(=O)=O [Sulbactam] | 109 ± 3 µM |  |  |  | 
7 | C[C@]1(Cn2ccnn2)[C@H](C(=O)O)N2C(=O)C[C@H]2S1(=O)=O [Tazobactam] | 91 ± 21 µM |  |  |  | 
